Measured values from ChEMBL document CHEMBL1148973, “Bioactive friedolanostanes and 11(10-->8)-abeolanostanes from the bark of Garcinia speciosa” (2004).

Key:
Assay type in all cases: functional
MCF7 [1] = assay: Cytotoxicity against human MCF7 cells after 48 hrs by SRB assay; conditions: MCF7, 48 h
Outline: (§1)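 SRB growth-inhibition assay following the NCI screen protocol. Cells were kept adherent in RPMI-1640 with 5% heat-inactivated FBS and 2 mM glutamine at 37 °C under 5% CO2. Plating density was 1.5 × 10^5 cells/mL for MCF-7 and SF-268 and 7.5 × 10^4 cells/mL for NCI-H-460. Cells attached overnight, then received five concentrations (top 100 µM) for 48 h. Cells were fixed in situ, stained with SRB and the bound dye solubilised. GI50 was taken from dose-response curves. Doxorubicin served as positive control.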

MCF7 [2] = assay: Induction of apoptosis in human MCF7 cells assessed as fragmentation of genomic DNA at 19.2 uM after 48 hrs by TUNEL assay
Outline: (§2)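 MCF-7 cells were seeded at 1.5 × 10^5 cells/mL, grown 24 h at 37°, then exposed continuously for 48 h. Adherent and floating cells were harvested by trypsinisation, cytospun onto slides and fixed in 4% paraformaldehyde for 1 h at room temperature. DNA fragmentation was detected by fluorescein TUNEL with DAPI counterstain under fluorescence microscopy. Apoptotic percentage came from ≥400 cells over ≥5 random fields. Controls were untreated cells and 40 nM doxorubicin.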

SF-268 = assay: Cytotoxicity against human SF268 cells after 48 hrs by SRB assay; conditions: SF-268, 48 h; outline: as §1
NCI-H460 = assay: Cytotoxicity against human NCI-H460 cells after 48 hrs by SRB assay; conditions: NCI-H460, 48 h; outline: as §1
MCF7 [3] = assay: Induction of apoptosis in human MCF7 cells assessed as fragmentation of genomic DNA at 19.4 uM after 48 hrs by TUNEL assay; outline: as §2
MCF7 [4] = assay: Induction of apoptosis in human MCF7 cells assessed as fragmentation of genomic DNA at 26 uM after 48 hrs by TUNEL assay; outline: as §2
MCF7 [5] = assay: Induction of apoptosis in human MCF7 cells assessed as fragmentation of genomic DNA at 0.043 uM after 48 hrs by TUNEL assay
MCF7 [6] = assay: Induction of apoptosis in human MCF7 cells assessed as fragmentation of genomic DNA at 15.3 uM after 48 hrs by TUNEL assay; outline: as §2
MCF7 [7] = assay: Induction of apoptosis in human MCF7 cells assessed as fragmentation of genomic DNA at 22.3 uM after 48 hrs by TUNEL assay; outline: as §2
MCF7 [8] = assay: Induction of apoptosis in human MCF7 cells assessed as fragmentation of genomic DNA at 15.5 uM after 48 hrs by TUNEL assay; outline: as §2

For COC(=O)/C(C)=C/[C@H]1C[C@@H](C)[C@]2(C)[C@@H](C=C3C4=C(CC[C@]32C)[C@@]2(C)CC[C@@H](O)C(C)(C)[C@@H]2CC4)O1, the GI50 (MCF7 [1]) was 19.2 µM, the Activity (MCF7 [2]) was 2.97% and the GI50 (SF-268) was 29.7 µM. The GI50 (NCI-H460) was 30.4 µM.
In the case of COC(=O)[C@@H](C)CC(=O)C[C@@H](C)C1=CC[C@@]2(C)[C@@H]3CC[C@H]4C(C)(C)[C@@H](O)CC[C@]4(C)C3=CC[C@]12C, the GI50 (MCF7 [1]) is reported as greater than 100 µM, the GI50 (SF-268) is reported as greater than 100 µM and the GI50 (NCI-H460) is reported as greater than 100 µM.
C[C@H](CC(=O)C[C@H](C)C(=O)O)C1=CC[C@@]2(C)[C@@H]3CC[C@H]4C(C)(C)[C@H](O)CC[C@]4(C)C3=CC[C@]12C showed a GI50 (MCF7 [1]) of 19.4 µM, a GI50 (SF-268) of 34.8 µM and a GI50 (NCI-H460) of 36.9 µM. The Activity (MCF7 [3]) was 2.34%.
Work on COC(=O)/C(C)=C/[C@H](O)C[C@@H](C)[C@]1(C)CC(=O)C2=C3CC[C@H]4C(C)(C)[C@H](O)CC[C@]4(C)[C@H]3CC[C@]21C yielded a GI50 (MCF7 [1]) of 26 µM, a GI50 (SF-268) of 44.7 µM and an Activity (MCF7 [4]) of 26.36%. It also gave a GI50 (NCI-H460) of 42.7 µM.
COc1cccc2c1C(=O)c1c(O)c3c(c(O)c1C2=O)C[C@@](O)(C(=O)CO)C[C@@H]3O[C@H]1C[C@H](N)[C@H](O)[C@H](C)O1 [DOXORUBICIN] was tested, and the GI50 (MCF7 [1]) was 0.043 µM, the Activity (MCF7 [5]) was 26.02% and the GI50 (SF-268) was 0.093 µM. The GI50 (NCI-H460) was 0.094 µM.
With COC(=O)/C(C)=C/[C@H]1C[C@@H](C)[C@]2(C)[C@@H](C=C3C4=C(CC[C@]32C)[C@@]2(C)CC[C@@H](OC(C)=O)C(C)(C)[C@@H]2CC4)O1 the GI50 (MCF7 [1]) was 15.3 µM, the GI50 (SF-268) was 28.6 µM and the Activity (MCF7 [6]) was 23.54%. The GI50 (NCI-H460) was 34.4 µM.
Compound COC(=O)/C(C)=C/[C@H](O)C[C@@H](C)[C@]1(C)CC=C2C3=C(CC[C@]21C)[C@@]1(C)CC[C@@H](O)C(C)(C)[C@@H]1CC3 [GARCIHOMBRONANES C] has a GI50 (MCF7 [1]) of 22.3 µM, an Activity (MCF7 [7]) of 17.36% and a GI50 (SF-268) of 38.6 µM. For the same compound, the GI50 (NCI-H460) was 37.9 µM.
C/C(=C\CC[C@@H](C)[C@@]1(C)C[C@H]2O[C@]23[C@]1(C)CCC(=O)[C@@]31CC[C@H]2C(C)(C)[C@@H](O)CC[C@@]21C)C(=O)O was tested, and the GI50 (MCF7 [1]) was 63.8 µM, the GI50 (SF-268) was 86.4 µM and the GI50 (NCI-H460) was 68.6 µM.
CC(=O)O[C@H]1CC[C@]2(C)C3=CC[C@]4(C)C([C@H](C)CC(=O)C[C@H](C)C(=O)O)=CC[C@@]4(C)[C@@H]3CC[C@H]2C1(C)C gave a GI50 (MCF7 [1]) of 15.5 µM, an Activity (MCF7 [8]) of 5.33% and a GI50 (SF-268) of 30.6 µM. The GI50 (NCI-H460) was 22.1 µM.
In the case of C/C(=C\C=C/[C@@H](C)[C@@]1(C)C[C@H]2O[C@]23[C@]1(C)CCC(=O)[C@@]31CC[C@H]2C(C)(C)[C@@H](O)CC[C@@]21C)C(=O)O, the GI50 (MCF7 [1]) is reported as 69.6 µM, the GI50 (SF-268) is reported as 95.7 µM and the GI50 (NCI-H460) is reported as 70.3 µM.
